Published values from different studies.
Lines come from different studies, so protocols differ.
Target: Dual specificity protein kinase TTK (TTK, Homo sapiens, UniProt P33981)
Sequence (P33981 1-857, as in one of the studies): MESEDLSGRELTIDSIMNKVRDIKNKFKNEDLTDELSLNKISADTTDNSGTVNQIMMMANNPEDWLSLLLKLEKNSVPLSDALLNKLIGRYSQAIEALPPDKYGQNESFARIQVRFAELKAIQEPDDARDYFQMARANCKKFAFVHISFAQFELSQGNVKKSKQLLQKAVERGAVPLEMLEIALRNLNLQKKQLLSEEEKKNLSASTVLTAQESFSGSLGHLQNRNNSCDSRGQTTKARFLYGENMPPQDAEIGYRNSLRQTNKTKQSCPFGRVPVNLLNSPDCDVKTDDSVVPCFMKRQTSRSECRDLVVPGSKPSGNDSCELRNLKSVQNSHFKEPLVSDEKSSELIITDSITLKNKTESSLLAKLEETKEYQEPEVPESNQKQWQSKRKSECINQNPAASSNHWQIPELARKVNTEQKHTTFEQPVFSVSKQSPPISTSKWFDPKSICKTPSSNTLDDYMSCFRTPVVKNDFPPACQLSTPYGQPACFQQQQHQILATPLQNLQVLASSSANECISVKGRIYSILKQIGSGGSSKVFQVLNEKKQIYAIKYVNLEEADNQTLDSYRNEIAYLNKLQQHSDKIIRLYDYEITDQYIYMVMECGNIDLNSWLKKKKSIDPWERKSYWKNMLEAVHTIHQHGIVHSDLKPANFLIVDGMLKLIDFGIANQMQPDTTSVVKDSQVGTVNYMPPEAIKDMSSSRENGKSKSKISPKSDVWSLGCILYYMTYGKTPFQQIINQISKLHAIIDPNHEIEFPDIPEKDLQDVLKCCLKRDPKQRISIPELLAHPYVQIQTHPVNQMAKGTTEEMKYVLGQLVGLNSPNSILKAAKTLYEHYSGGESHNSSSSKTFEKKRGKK

| SMILES | observed | technique | concentration | remaining binding |
| --- | --- | --- | --- | --- |
| c1cncc(-c2cccc(Nc3nccc(NC4CCCCC4)n3)c2)c1 | binding | competition with immobilised ligand | 10 µM | 30% |
| NS(=O)(=O)c1cc(NC(=O)Cc2ccccc2)ccc1Oc1cccc(Cl)c1 | cell-free assay | competition with immobilised ligand | 1 µM | 91% |
| O=C(NCCCN1CCOCC1)c1ccc(Nc2ncc(Cl)c(-c3ccc(Cl)s3)n2)cc1 | binding | competition with immobilised ligand | 1 µM | 58% |
| CNC(=O)[C@@H]1CC[C@@H](n2c(-c3ccc4cnccc4c3)nc3ccc(C(=O)NCc4cccc(C(N)=O)c4)cc32)C1 | binding | competition with immobilised ligand | 1 µM | 100% |
| CCC(=O)N[C@H]1CC[C@@H](C(=O)N(C)c2ccc(-c3nc4ccccc4o3)cc2)C1 | cell-free assay | competition with immobilised ligand | 1 µM | 100% |
| CN(c1nccc(-c2cnn3ncccc23)n1)C1CC1 | binding | – | 1 µM | 69% |
| CCN1CCN(Cc2ccc(C(=O)Nc3ccc(C)c(Oc4ccc5c(c4)CC(=O)N5)c3)cc2C(F)(F)F)CC1 | binding | competition with immobilised ligand | 1 µM | 100% |
| c1cnn2ncc(-c3ccnc(N4CCC45COC5)n3)c2c1 | binding | – | 1 µM | 61% |
| N#CC1(c2ccccn2)CCN(Cc2cc(C(=O)N3CCCC3)c(=O)n3ccccc23)CC1 | cell-free assay | competition with immobilised ligand | 1 µM | 98% |
| COc1cnc(Nc2cccc(S(N)(=O)=O)c2)nc1N1CCN(c2ccccc2)C(=O)C1 | binding | competition with immobilised ligand | 1 µM | 77% |
| Cc1cnc(Nc2ccc(C(=O)N3CCC(N4CCCC4)CC3)cc2)nc1-c1cc2ccccc2s1 | binding | competition with immobilised ligand | 1 µM | 26% |
| N[C@@H]1CCN(c2nccc(-c3cnn4ncccc34)n2)C1 | binding | – | 1 µM | 100% |
| CCOC(=O)c1cc2cc(-c3cc(C(=O)NCc4ccc(C(=O)O)cc4)nn3C)ccc2[nH]1 | cell-free assay | competition with immobilised ligand | 0.1 µM | 93% |
| CN(C)c1ncc(F)c(-c2cnn3ncccc23)n1 | binding | – | 1 µM | 66% |
| COc1ncc2cc3ccccc3nc2c1C#N | cell-free assay | competition with immobilised ligand | 5 µM | 85% |
| O=C(Nc1c[nH]nc1C(=O)NC1CCNCC1)c1cc(F)cc(F)c1 | binding | competition with immobilised ligand | 1 µM | 100% |
| CO[C@@H](C)c1c(Nc2ccc([C@@H](N(C)C(=O)C3CCS(=O)(=O)CC3)C(F)(F)F)cc2)cnc2cc(Cl)nn12 | cell-free assay | competition with immobilised ligand | 1 µM | 100% |
| CN(C)c1nccc(-c2cnc3ncccn23)n1 | binding | – | 1 µM | 74% |
| CNC(=O)Nc1ccc2c(c1)CC[C@@]21OC(=O)N(CC(=O)N(Cc2ccc(F)cc2)[C@@H](C)C(F)(F)F)C1=O | cell-free assay | competition with immobilised ligand | 1 µM | 100% |
| C[C@H]1CCN(c2nccc(-c3cnn4ncccc34)n2)C1 | binding | – | 1 µM | 34% |
| O=C(c1ccc(Nc2ncc(Cl)c(-c3ccc(Cl)s3)n2)cc1)N1CCC(N2CCCC2)CC1 | binding | competition with immobilised ligand | 1 µM | 26% |
